# SENP8 block-1 = blocks human SENP8 cleavage of Nedd8 substrate; Q96LD8; recombinant SENP8, Nedd8 substrate fluorescence; inhibition, % at 20 µM; actives 0.64% (n = 360,000); in the data active means inhibition mostly above about 40%, no sharp cut-off; inactive means mostly below about 27%
# SENP7 inh = inhibitors of human SENP7 protease | AID 434973 | recombinant SENP7, Z-RLRGG-aminoluciferin luminescence, 40 min | actives 1.5% (n = 330,000) | Q9BQF6 | inhibition, % at 5 µM;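 active means inhibition above about 50% at the single test dose, limit read from the data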;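 further: plate controls were DMSO with enzyme for no effect and no enzyme buffer wells for full effect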
# Target sequence (Q9BQF6 706-1050 limits assumed): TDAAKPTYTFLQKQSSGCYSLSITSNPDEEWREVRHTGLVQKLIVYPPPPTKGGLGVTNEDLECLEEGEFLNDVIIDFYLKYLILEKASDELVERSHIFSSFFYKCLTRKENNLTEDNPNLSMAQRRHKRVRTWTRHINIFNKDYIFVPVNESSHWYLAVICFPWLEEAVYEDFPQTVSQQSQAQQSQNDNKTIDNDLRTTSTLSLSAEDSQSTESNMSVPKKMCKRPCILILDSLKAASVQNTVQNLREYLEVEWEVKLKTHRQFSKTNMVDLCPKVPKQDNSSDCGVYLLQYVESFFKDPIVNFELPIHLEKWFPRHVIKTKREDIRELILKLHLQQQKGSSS
# Apaf-1 inh = blocks human Apaf-1 apoptosome activity; O14727; reconstituted apoptosome caspase-3 activity, DEVD-Rh110 fluorescence; inhibition, % at 20 µM; actives 0.71% (n = 330,000); AID 489030; active means inhibition of at least 40% at 20 µM;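 further: plate controls were DMSO wells for no effect and DEVD-CHO caspase inhibitor wells for full effect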
#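 System: reconstituted apoptosome with Apaf-1, cytochrome c, caspase-9, procaspase-3, dATP; Signal: Rh110 fluorescence intensity; Schedule: 30 min compound preincubation, 50 min activation, room temperature; Reagent: cytochrome c trigger plus (Z-DEVD)2-Rh110 caspase-3 substrate.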
# SENP8 block-2 = inhibitors of human SENP8 protease; actives 1.2% (n = 330,000); purified SENP8, Z-RLRGG-aminoluciferin cleavage, luminescence; inhibition, % at 10 µM; Q96LD8; in the data active means inhibition above about 50%
# SENP6 block = inhibitors of human SENP6 protease. Q9GZR1. actives 1.8% (n = 330,000). Recombinant SENP6 catalytic domain, aminoluciferin luminescence. AID 2599. inhibition, % at 10 µM;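 active means inhibition above about 50% at the single tested dose, limit read from the data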;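 further: plate controls were DMSO wells with enzyme for no effect and DMSO wells lacking enzyme for full effect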
# UBC13 polyUb = inhibitors of human UBC13 polyubiquitin chain formation. TR-FRET. inhibition, % at 20 µM. actives 0.47% (n = 330,000); in the data active means inhibition above about 45%, passing the limit was not always enough
# Target sequence (P61088 whole entry, looked up): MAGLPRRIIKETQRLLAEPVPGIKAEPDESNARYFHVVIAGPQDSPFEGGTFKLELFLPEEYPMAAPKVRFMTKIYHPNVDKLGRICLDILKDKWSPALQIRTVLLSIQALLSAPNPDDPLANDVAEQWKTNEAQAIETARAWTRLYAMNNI
# * hit, by the source's call; ? = inconclusive; . = no result shown. In the library only some 3% were active in any assay of this set; here they are far more common.
SMILES,SENP8 block-1,SENP7 inh,Apaf-1 inh,SENP8 block-2,SENP6 block,UBC13 polyUb
COc1cc(/C=C2/SC(=S)N(Cc3ccccc3)C2=O)cc(Cl)c1O,46*,.,.,.,.,.
Cc1ccc(-c2ccc(/C=N/NC(=O)c3ccccc3O)o2)cc1,.,54*,3,27,58*,-18
C=CCn1c(N)c(C(=O)OC(C)(C)C)c2nc3ccccc3nc21,-473,2,67*,8,28,1
Cc1ccc(NC(=O)C2(C)CCN2C(=O)Cc2ccc(C(C)(C)C)cc2)cc1C (stereo not given),10,.,.,.,.,.
Nc1n[nH]c(N)c1N=Nc1ccc(Cl)cc1,54*,5,10,-5,6,-22
CN(CCc1ccccc1)C(CCc1ccccc1)C(=O)Nc1ccc2c(c1)OCCO2 (stereo not given),26,.,.,.,.,.
O=[N+]([O-])c1ccc(C2=Nc3cc(Cl)ccc3OC2)cc1,-5,-8,11,-10,-1,?
COc1cc(N=Nc2ccc(C)cc2S(N)(=O)=O)c(C)cc1N,49*,.,.,.,.,.
Cc1ccccc1NC(=O)CC1SC(=O)N(c2ccccc2)C1=O (stereo not given),55*,8,-4,-8,-1,8
Nc1ccc2c3c(ccc([N+](=O)[O-])c13)CC2,31,.,.,.,.,.
CN1OC[C@@H]2CN(C(=O)NC3CCCCC3)[C@H](c3ccc(N4CCCCC4)cc3)C[C@@H]21,2,.,.,.,.,.
S=C(Nc1ccccc1)c1nc2ccccc2s1,-12,67*,17,48,-17,-6
CS(=O)(=O)N1CCN(c2ccc(NC(=O)c3ccc([N+](=O)[O-])o3)cc2)CC1,39,.,.,.,.,.
COc1ncccc1C(=O)N1CCCC(C(=O)c2cc(F)ccc2F)C1 (stereo not given),12,-3,1,0,-3,6
Cc1ccc(-c2cn(-c3ccccc3)c(=S)[nH]2)cc1C,12,87*,24,66*,81*,4
C#CCOCCOCCOCCNc1nc(N2CCN(C(=O)CCCCCCCCCCNC(=O)[C@H]([C@@H](C)CC)n3cc(CCCCN=C(N)N)nn3)CC2)nc(N2CCN(C(=O)CCCCCCCCCCNC(=O)[C@H](CCCN=C(N)N)n3cc(C[C@@H](C)CC)nn3)CC2)n1,.,10,46*,24,-95,129*
O=C(Cc1csc(N2CCOCC2)n1)N/N=C/c1ccc(O)c(O)c1O,59*,.,.,.,.,.
O=C(Nc1csc([N+](=O)[O-])c1)Nc1ccccc1Cl,18,34,-10,5,13,5
CSc1nc(COC(=O)NC(C)C)c(COC(=O)NC(C)C)n1Cc1ccccc1,9,.,.,.,.,.
COc1ccc(S(=O)(=O)N2CCCCCC2)cc1C(=O)N(C)CCOc1ccccc1,12,5,55*,-4,-5,18
O=C(Cc1noc2ccccc12)Nc1ccc2ccccc2c1,10,-9,13,-4,-6,4
CCCCN(C(C)=O)c1c(CC)nc2ccc(C(=O)NCCCN(C)C)cn12,-44,.,.,.,.,.
CCNC(=S)N/N=C1\C(=O)c2cccc3cccc1c23,44*,-1,-13,-1,-11,11
CCCCCCOC(=O)Nc1ccc(S(=O)(=O)Nc2cccc([N+](=O)[O-])c2)cc1,5,-8,14,-7,52*,-13
Cc1ccc(C2=N/C(=C\N3CCCCC3)C(=O)O2)cc1,7,6,4,-5,12,-3
SMILES,SENP8 block-1,SENP7 inh,Apaf-1 inh,SENP8 block-2,SENP6 block,UBC13 polyUb
CCOc1cc(C2CC(=O)N3CN(C4CCCCC4)CSC3=C2C#N)ccc1O (stereo not given),66*,25,28,-1,14,-55
NC(=O)c1cc(C(=O)Cc2ccccc2)c[nH]1,18,9,0,2,-6,3
Cc1cc2[nH]c3c(c[n+](C)c4ccccc34)c2cc1C,-399,-5,28,0,-12,64*
Nc1n[nH]c(N)c1N=Nc1ccccc1F,34*,0,0,-6,-12,3
CSCCC(C(=O)NC1CCCC1)n1c(C2CC2)nc2ccccc21 (stereo not given),12,.,.,.,.,.
Cc1ccc(NC(=S)NNC(=O)Nc2ccccc2)cc1,13,47,-2,29,52*,-4
Cc1ccc(-n2c(C)nc3ccsc3c2=O)cc1,20,-1,-11,4,7,-7
CCC(C)NC(=O)C1CCN(S(=O)(=O)N2CCCC2)CC1 (stereo not given),2,3,-19,-2,-25,7
Cc1ccc(S(=O)(=O)NC2=C(N3CCN(Cc4ccccc4)CC3)C(=O)c3ccccc3C2=O)cc1,39*,-2,3,-6,5,-20
CCNC(=O)C1(C)CCN1Cc1cc(-c2ccccc2)n(C)n1 (stereo not given),23,.,.,.,.,.
CCCCCCNC(=O)N[C@H](C(=O)NCCC[C@H]1CN2C(=NC[C@H]2C)N1CCC(c1ccccc1)c1ccccc1)C(C)O (stereo not given in full),.,1,23,-14,-11,49*
CC1(C(=O)NS(=O)(=O)c2cccc(C#N)c2)CCN1C(=O)Cc1ccccc1 (stereo not given),13,.,.,.,.,.
O=C(NC(=S)Nn1cnc2c(cnn2-c2ccccc2)c1=O)c1ccc(Oc2ccccc2)cc1,-2,-11,41*,-14,-16,-12
CN(C)c1ccc(CNc2nc3ccccc3s2)cc1,.,95*,2,54*,82*,8
CCN(CC)CCNc1cc(C)nc2c1C(=O)C(=O)C=C2N1CCCCC1,56*,18,40,13,31,-26
Cc1ccsc1/C=N\NC(=O)c1n[nH]c2c1CCC2,11,93*,-1,85*,92*,-16
O=C(CC1CCCC1)N1CCN(S(=O)(=O)c2c(F)cccc2F)CC1,14,.,.,.,.,.
COc1nc(C)ccc1-c1noc(-c2cccnc2)n1,6,-10,0,-13,-18,2
Cn1c(=O)n(C)c2cc(CNC(=O)[C@H]3O[C@@H](n4ccc(=O)[nH]c4=O)[C@H](O)[C@@H]3O)ccc21,31,.,.,.,.,.
O=[N+]([O-])c1cccc(-c2ccc(C(=S)N3CCN(c4ccccc4)CC3)o2)c1,32*,-5,16,-4,-5,-9
O=C1C(Nc2ccc(O)cc2)=C/C(=N/S(=O)(=O)c2cccs2)c2ccccc21,83*,.,.,.,.,.
CC(=O)Nc1cccc(-c2ccnc3c2CC(C(=O)NCCC(F)(F)F)O3)c1 (stereo not given),8,.,.,.,.,.
CCN(CC)CCNc1cccc2sc3ccccc3c(=O)c12,44*,.,.,.,.,.
